Measured values as given in ChEMBL document CHEMBL5303300, “EUbOPEN Chemogenomics Library - Multiplex” (2023).
Several values for one entry are separate records, joined by “and”; a condition that tells them apart may be missing. Identical values can stand only once.

Test system: U2OS
Assay: Multiplex assay against U2OS
Assay type: toxicity, cell-based
Details: human, number of replicates 2
In short: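 Imaging took place on a CQ1 microscope at 37°C and 5% CO2 once compound had been added to live cells stained at seeding with Hoechst33342, BioTracker Green Microtubule Cytoskeleton Dye, MitoTracker Red and Annexin V Alexa Fluor 680. CellPathfinder machine-learning gating classed cells as Hoechst high-intensity objects or normal cells, classed normal cells as having healthy, pyknosed or fragmented nuclei, and classed pyknosed cells as mitotic or apoptotic. Tubulin, mitochondrial-mass and membrane-permeability phenotypes are per cents of the healthy-nucleus cells.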

[1] = 12 h, 1 µM, compound concentration 1 uM
[2] = 12 h, 10 µM, compound concentration 10 uM
[3] = 24 h, 1 µM, compound concentration 1 uM
[4] = 24 h, 10 µM, compound concentration 10 uM
[5] = 48 h, 1 µM, compound concentration 1 uM
[6] = 48 h, 10 µM, compound concentration 10 uM

COc1nc2ccc([C@@](O)(c3ccc(Cl)cc3)c3cncn3C)cc2c(Cl)c1Cc1ccc(-n2cccn2)cc1 [JNJ-53721590]
Population Healthy Nuclei (%) [1]: 56% and 85%
Population Hoechst High Intensity Objects (%) [1]: 0%
Population Membrane Permeable-Phenotype (%) [1]: 5% and 1%
Population Mitochondria Different-Phenotype (%) [1]: 0% and 20%
Population Normal (%) [1]: 100%
Population Pyknosed Nuclei (%) [1]: 16% and 10%
Population Tubulin-Different-Phenotype (%) [1]: 23% and 37%
Population Apoptotic (%) [2]: 74% and 57%
Population Fragmented Nuclei (%) [2]: 2% and 12%
Population Healthy Nuclei (%) [2]: 82% and 74%
Population Hoechst High Intensity Objects (%) [2]: 0%
Population Membrane Permeable-Phenotype (%) [2]: 29% and 21%
Population Mitochondria Different-Phenotype (%) [2]: 28% and 56%
Population Mitotic Cells (%) [2]: 25% and 42%
Population Normal (%) [2]: 99% and 100%
Population Pyknosed Nuclei (%) [2]: 14% and 12%
Population Tubulin-Different-Phenotype (%) [2]: 89% and 97%
Population Apoptotic (%) [3]: 50% and 62%
Population Fragmented Nuclei (%) [3]: 20% and 0%
Population Healthy Nuclei (%) [3]: 45% and 85%
Population Hoechst High Intensity Objects (%) [3]: 0%
Population Membrane Permeable-Phenotype (%) [3]: 0% and 1%
Population Mitochondria Different-Phenotype (%) [3]: 6% and 17%
Population Mitotic Cells (%) [3]: 50% and 37%
Population Normal (%) [3]: 100% and 99%
Population Pyknosed Nuclei (%) [3]: 34% and 13%
Population Tubulin-Different-Phenotype (%) [3]: 25% and 42%
Population Apoptotic (%) [4]: 79% and 36%
Population Fragmented Nuclei (%) [4]: 3% and 12%
Population Healthy Nuclei (%) [4]: 78% and 64%
Population Hoechst High Intensity Objects (%) [4]: 0%
Population Membrane Permeable-Phenotype (%) [4]: 34% and 35%
Population Mitochondria Different-Phenotype (%) [4]: 43% and 54%
Population Normal (%) [4]: 99% and 100%
Population Pyknosed Nuclei (%) [4]: 18% and 22%
Population Tubulin-Different-Phenotype (%) [4]: 93%
Population Apoptotic (%) [5]: 70% and 81%
Population Healthy Nuclei (%) [5]: 86% and 54%
Population Hoechst High Intensity Objects (%) [5]: 0%
Population Mitochondria Different-Phenotype (%) [5]: 9% and 13%
Population Mitotic Cells (%) [5]: 29% and 18%
Population Normal (%) [5]: 99% and 100%
Population Pyknosed Nuclei (%) [5]: 10% and 26%
Population Apoptotic (%) [6]: 64% and 85%
Population Healthy Nuclei (%) [6]: 47% and 65%
Population Hoechst High Intensity Objects (%) [6]: 0%
Population Membrane Permeable-Phenotype (%) [6]: 57% and 47%
Population Mitochondria Different-Phenotype (%) [6]: 48% and 34%
Population Mitotic Cells (%) [6]: 35% and 14%
Population Normal (%) [6]: 100% and 99%
Population Pyknosed Nuclei (%) [6]: 24% and 26%
Population Tubulin-Different-Phenotype (%) [6]: 96% and 90%

Cc1ccc(C(=O)Nc2cc(N3CCN(C)CC3)cc(C(F)(F)F)c2)cc1-n1cc(-c2cnn(C)c2C)nn1.Cl
Population Apoptotic (%) [1]: 25% and 60%
Population Healthy Nuclei (%) [1]: 70% and 79%
Population Hoechst High Intensity Objects (%) [1]: 0%
Population Membrane Permeable-Phenotype (%) [1]: 12% and 17%
Population Mitotic Cells (%) [1]: 75% and 39%
Population Normal (%) [1]: 100%
Population Pyknosed Nuclei (%) [1]: 8% and 17%
Population Tubulin-Different-Phenotype (%) [1]: 69% and 29%
Population Apoptotic (%) [2]: 60% and 83%
Population Healthy Nuclei (%) [2]: 69% and 51%
Population Hoechst High Intensity Objects (%) [2]: 0%
Population Membrane Permeable-Phenotype (%) [2]: 28% and 37%
Population Mitochondria Different-Phenotype (%) [2]: 42% and 62%
Population Mitotic Cells (%) [2]: 39% and 16%
Population Normal (%) [2]: 100%
Population Pyknosed Nuclei (%) [2]: 24% and 19%
Population Tubulin-Different-Phenotype (%) [2]: 86% and 87%
Population Apoptotic (%) [3]: 31% and 70%
Population Healthy Nuclei (%) [3]: 55% and 73%
Population Hoechst High Intensity Objects (%) [3]: 0%
Population Membrane Permeable-Phenotype (%) [3]: 0% and 9%
Population Mitotic Cells (%) [3]: 68% and 29%
Population Normal (%) [3]: 100%
Population Pyknosed Nuclei (%) [3]: 27% and 24%
Population Tubulin-Different-Phenotype (%) [3]: 68% and 44%
Total Cell Count [3]: 69 and 193
Population Apoptotic (%) [4]: 85%
Population Fragmented Nuclei (%) [4]: 28% and 10%
Population Healthy Nuclei (%) [4]: 46% and 50%
Population Hoechst High Intensity Objects (%) [4]: 3% and 0%
Population Membrane Permeable-Phenotype (%) [4]: 23% and 42%
Population Mitochondria Different-Phenotype (%) [4]: 38% and 55%
Population Mitotic Cells (%) [4]: 14%
Population Normal (%) [4]: 96% and 99%
Population Pyknosed Nuclei (%) [4]: 25% and 38%
Population Tubulin-Different-Phenotype (%) [4]: 69% and 89%
Population Apoptotic (%) [5]: 69% and 75%
Population Fragmented Nuclei (%) [5]: 9% and 3%
Population Healthy Nuclei (%) [5]: 65% and 72%
Population Hoechst High Intensity Objects (%) [5]: 0%
Population Membrane Permeable-Phenotype (%) [5]: 4% and 8%
Population Mitotic Cells (%) [5]: 30% and 24%
Population Normal (%) [5]: 100% and 99%
Population Pyknosed Nuclei (%) [5]: 24%
Population Tubulin-Different-Phenotype (%) [5]: 72% and 41%
Population Apoptotic (%) [6]: 92% and 100%
Population Healthy Nuclei (%) [6]: 21% and 26%
Population Hoechst High Intensity Objects (%) [6]: 0%
Population Membrane Permeable-Phenotype (%) [6]: 52% and 22%
Population Mitochondria Different-Phenotype (%) [6]: 63% and 55%
Population Mitotic Cells (%) [6]: 7% and 0%
Population Normal (%) [6]: 99% and 100%
Population Pyknosed Nuclei (%) [6]: 67% and 38%
Population Tubulin-Different-Phenotype (%) [6]: 86% and 66%

Cc1c(C(=O)Nc2ccc(N3C[C@@H](C)O[C@@H](C)C3)nc2)cccc1-c1ccc(OC(F)(F)F)cc1 [SONIDEGIB]
Population Apoptotic (%) [1]: 66% and 51%
Population Healthy Nuclei (%) [1]: 60% and 79%
Population Hoechst High Intensity Objects (%) [1]: 0%
Population Membrane Permeable-Phenotype (%) [1]: 4% and 1%
Population Mitochondria Different-Phenotype (%) [1]: 0%
Population Mitotic Cells (%) [1]: 33% and 48%
Population Normal (%) [1]: 100%
Population Pyknosed Nuclei (%) [1]: 7% and 13%
Population Tubulin-Different-Phenotype (%) [1]: 56% and 90%
Population Healthy Nuclei (%) [2]: 61% and 85%
Population Hoechst High Intensity Objects (%) [2]: 0%
Population Membrane Permeable-Phenotype (%) [2]: 0% and 1%
Population Mitochondria Different-Phenotype (%) [2]: 0%
Population Mitotic Cells (%) [2]: 100% and 54%
Population Normal (%) [2]: 100%
Population Pyknosed Nuclei (%) [2]: 11%
Population Tubulin-Different-Phenotype (%) [2]: 57% and 90%
Population Apoptotic (%) [3]: 50% and 66%
Population Healthy Nuclei (%) [3]: 68% and 85%
Population Hoechst High Intensity Objects (%) [3]: 0%
Population Membrane Permeable-Phenotype (%) [3]: 0% and 2%
Population Mitochondria Different-Phenotype (%) [3]: 0%
Population Mitotic Cells (%) [3]: 50% and 33%
Population Normal (%) [3]: 100% and 99%
Population Pyknosed Nuclei (%) [3]: 4% and 9%
Population Tubulin-Different-Phenotype (%) [3]: 64% and 88%
Population Apoptotic (%) [4]: 50% and 63%
Population Healthy Nuclei (%) [4]: 61% and 90%
Population Hoechst High Intensity Objects (%) [4]: 0%
Population Membrane Permeable-Phenotype (%) [4]: 4% and 1%
Population Mitochondria Different-Phenotype (%) [4]: 0%
Population Mitotic Cells (%) [4]: 50% and 36%
Population Normal (%) [4]: 100%
Population Pyknosed Nuclei (%) [4]: 10% and 7%
Population Tubulin-Different-Phenotype (%) [4]: 75% and 90%
Population Apoptotic (%) [5]: 33% and 54%
Population Healthy Nuclei (%) [5]: 60% and 89%
Population Hoechst High Intensity Objects (%) [5]: 0%
Population Membrane Permeable-Phenotype (%) [5]: 6% and 1%
Population Mitochondria Different-Phenotype (%) [5]: 0%
Population Mitotic Cells (%) [5]: 66% and 45%
Population Normal (%) [5]: 100%
Population Pyknosed Nuclei (%) [5]: 5% and 7%
Population Tubulin-Different-Phenotype (%) [5]: 70% and 89%
Population Apoptotic (%) [6]: 42% and 46%
Population Healthy Nuclei (%) [6]: 71% and 91%
Population Hoechst High Intensity Objects (%) [6]: 0%
Population Membrane Permeable-Phenotype (%) [6]: 0% and 1%
Population Mitochondria Different-Phenotype (%) [6]: 0%
Population Mitotic Cells (%) [6]: 57% and 53%
Population Normal (%) [6]: 100%
Population Pyknosed Nuclei (%) [6]: 8% and 6%
Population Tubulin-Different-Phenotype (%) [6]: 74% and 89%

CC1=C(C)C(=O)C(C(C)(C)CC(=O)N(CCCCSC[C@H]2O[C@@H](n3cnc4c(N)ncnc43)[C@H](O)[C@@H]2O)Cc2cccc(-c3ccc(Cl)cc3)c2)=C(C)C1=O
Population Apoptotic (%) [1]: 33% and 50%
Population Fragmented Nuclei (%) [1]: 4% and 7%
Population Healthy Nuclei (%) [1]: 85% and 72%
Population Hoechst High Intensity Objects (%) [1]: 0%
Population Membrane Permeable-Phenotype (%) [1]: 5% and 6%
Population Mitochondria Different-Phenotype (%) [1]: 4% and 0%
Population Mitotic Cells (%) [1]: 66% and 50%
Population Normal (%) [1]: 99% and 100%
Population Pyknosed Nuclei (%) [1]: 10% and 20%
Population Tubulin-Different-Phenotype (%) [1]: 57% and 34%
Population Apoptotic (%) [2]: 75% and 58%
Population Fragmented Nuclei (%) [2]: 8% and 4%
Population Healthy Nuclei (%) [2]: 69% and 79%
Population Hoechst High Intensity Objects (%) [2]: 0%
Population Membrane Permeable-Phenotype (%) [2]: 16% and 24%
Population Mitochondria Different-Phenotype (%) [2]: 40% and 33%
Population Mitotic Cells (%) [2]: 25% and 41%
Population Normal (%) [2]: 100%
Population Pyknosed Nuclei (%) [2]: 22% and 16%
Population Tubulin-Different-Phenotype (%) [2]: 96% and 86%
Population Apoptotic (%) [3]: 53% and 77%
Population Fragmented Nuclei (%) [3]: 2% and 6%
Population Healthy Nuclei (%) [3]: 89% and 77%
Population Hoechst High Intensity Objects (%) [3]: 0%
Population Membrane Permeable-Phenotype (%) [3]: 3% and 4%
Population Mitochondria Different-Phenotype (%) [3]: 4% and 6%
Population Mitotic Cells (%) [3]: 46% and 22%
Population Normal (%) [3]: 99% and 100%
Population Pyknosed Nuclei (%) [3]: 7% and 15%
Population Tubulin-Different-Phenotype (%) [3]: 66% and 42%
Population Apoptotic (%) [4]: 87% and 79%
Population Healthy Nuclei (%) [4]: 53% and 70%
Population Hoechst High Intensity Objects (%) [4]: 0%
Population Membrane Permeable-Phenotype (%) [4]: 50% and 23%
Population Mitochondria Different-Phenotype (%) [4]: 42% and 45%
Population Mitotic Cells (%) [4]: 12% and 20%
Population Normal (%) [4]: 100% and 99%
Population Pyknosed Nuclei (%) [4]: 30% and 25%
Population Tubulin-Different-Phenotype (%) [4]: 78% and 90%
Population Apoptotic (%) [5]: 100% and 39%
Population Fragmented Nuclei (%) [5]: 9% and 3%
Population Healthy Nuclei (%) [5]: 77% and 89%
Population Hoechst High Intensity Objects (%) [5]: 0%
Population Membrane Permeable-Phenotype (%) [5]: 4% and 1%
Population Mitochondria Different-Phenotype (%) [5]: 7% and 0%
Population Normal (%) [5]: 100%
Population Pyknosed Nuclei (%) [5]: 12% and 7%
Population Tubulin-Different-Phenotype (%) [5]: 56% and 79%
Population Apoptotic (%) [6]: 68% and 78%
Population Healthy Nuclei (%) [6]: 32% and 66%
Population Hoechst High Intensity Objects (%) [6]: 0%
Population Membrane Permeable-Phenotype (%) [6]: 66% and 36%
Population Mitochondria Different-Phenotype (%) [6]: 58% and 52%
Population Mitotic Cells (%) [6]: 31% and 21%
Population Normal (%) [6]: 100% and 99%
Population Pyknosed Nuclei (%) [6]: 51% and 28%
Population Tubulin-Different-Phenotype (%) [6]: 100% and 82%
